≈ marks a conversion by molar mass, not a printed value.
Legend:
Type in all cases: functional
Enterococcus faecium [1] = test: Antibacterial activity against Enterococcus faecium 14-6 after 18 to 24 hrs by two-fold serial dilution method
Summary of the method: (§1)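 Twofold serial dilution in agar media against Gram-positive and Gram-negative strains. Plates incubated at 35 °C for 18–24 h. MIC read as the lowest compound concentration giving complete inhibition of bacterial growth.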

Staphylococcus aureus [2] = test: Antibacterial activity against methicillin-resistant Staphylococcus aureus 14-5 after 18 to 24 hrs by two-fold serial dilution method
Summary of the method: (§2)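 Agar media, standard twofold serial dilution. MIC is the lowest concentration giving complete inhibition of bacterial growth after incubation at 35 °C for 18–24 h. Ciprofloxacin and levofloxacin were run as comparators.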

[3] = tested on: Staphylococcus epidermidis; test: Antibacterial activity against methicillin-resistant Staphylococcus epidermidis 14-39 after 18 to 24 hrs by two-fold serial dilution method; summary of the method: as §2
Staphylococcus aureus [4] = test: Antibacterial activity against Staphylococcus aureus CMCC 26003 after 18 to 24 hrs by two-fold serial dilution method; summary of the method: as §1
Klebsiella pneumoniae [5] = test: Antibacterial activity against Klebsiella pneumoniae 14-4 after 18 to 24 hrs by two-fold serial dilution method; summary of the method: as §1
Streptococcus pneumoniae = test: Antibacterial activity against methicillin-resistant Streptococcus pneumoniae ATCC 19615 after 18 to 24 hrs by two-fold serial dilution method; summary of the method: as §2
Enterococcus faecalis [6] = test: Antibacterial activity against Enterococcus faecalis 14-2 after 18 to 24 hrs by two-fold serial dilution method; summary of the method: as §1
Enterococcus faecium [7] = test: Antibacterial activity against Enterococcus faecium 14-5 after 18 to 24 hrs by two-fold serial dilution method; summary of the method: as §1
Klebsiella pneumoniae [8] = test: Antibacterial activity against extended-spectrum beta-lactamase producing Klebsiella pneumoniae 14-19 after 18 to 24 hrs by two-fold serial dilution method; summary of the method: as §1
Staphylococcus aureus [9] = test: Antibacterial activity against methicillin-sensitive Staphylococcus aureus 14-3 after 18 to 24 hrs by two-fold serial dilution method; summary of the method: as §1
[10] = tested on: Mycobacterium tuberculosis; test: Antimycobacterial activity against Mycobacterium tuberculosis H37Rv ATCC 27294 incubated for 7 days by microplate Alamar Blue assay; conditions: H37Rv ATCC 27294, 168 h
Summary of the method: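 Fluorescence read-out. MIC is the lowest concentration that reduces fluorescence by at least 90% relative to the mean of replicate bacterium-only controls. Isoniazid and rifampicin were included as reference drugs.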

Escherichia coli [11] = test: Antibacterial activity against Escherichia coli ATCC 25922 after 18 to 24 hrs by two-fold serial dilution method; summary of the method: as §1
Pseudomonas aeruginosa [12] = test: Antibacterial activity against Pseudomonas aeruginosa 14-9 after 18 to 24 hrs by two-fold serial dilution method; summary of the method: as §1
Klebsiella pneumoniae [13] = test: Antibacterial activity against Klebsiella pneumoniae 14-2 after 18 to 24 hrs by two-fold serial dilution method; summary of the method: as §1
[14] = tested on: Staphylococcus epidermidis; test: Antibacterial activity against methicillin-resistant Staphylococcus epidermidis 14-22 after 18 to 24 hrs by two-fold serial dilution method; summary of the method: as §2
[15] = tested on: Staphylococcus epidermidis; test: Antibacterial activity against methicillin-resistant Staphylococcus epidermidis 14-21 after 18 to 24 hrs by two-fold serial dilution method; summary of the method: as §2
[16] = tested on: Staphylococcus epidermidis; test: Antibacterial activity against methicillin-resistant Staphylococcus epidermidis 14-37 after 18 to 24 hrs by two-fold serial dilution method; summary of the method: as §2
Escherichia coli [17] = test: Antibacterial activity against extended-spectrum beta-lactamase producing Escherichia coli 14-2 after 18 to 24 hrs by two-fold serial dilution method; summary of the method: as §1
Pseudomonas aeruginosa [18] = test: Antibacterial activity against Pseudomonas aeruginosa ATCC 27853 after 18 to 24 hrs by two-fold serial dilution method; summary of the method: as §1
Escherichia coli [19] = test: Antibacterial activity against Escherichia coli 14-1 after 18 to 24 hrs by two-fold serial dilution method; summary of the method: as §1
Pseudomonas aeruginosa [20] = test: Antibacterial activity against Pseudomonas aeruginosa 14-14 after 18 to 24 hrs by two-fold serial dilution method; summary of the method: as §1
Enterococcus faecalis [21] = test: Antibacterial activity against Enterococcus faecalis 14-1 after 18 to 24 hrs by two-fold serial dilution method; summary of the method: as §1
Klebsiella pneumoniae [22] = test: Antibacterial activity against Klebsiella pneumoniae 14-3 after 18 to 24 hrs by two-fold serial dilution method; summary of the method: as §1
Pseudomonas aeruginosa [23] = test: Antibacterial activity against Pseudomonas aeruginosa 14-15 after 18 to 24 hrs by two-fold serial dilution method; summary of the method: as §1
Klebsiella pneumoniae [24] = test: Antibacterial activity against Klebsiella pneumoniae 14-1 after 18 to 24 hrs by two-fold serial dilution method; summary of the method: as §1
Pseudomonas aeruginosa [25] = test: Antibacterial activity against Pseudomonas aeruginosa 14-16 after 18 to 24 hrs by two-fold serial dilution method; summary of the method: as §1
Escherichia coli [26] = test: Antibacterial activity against extended-spectrum beta-lactamase producing Escherichia coli 14-1 after 18 to 24 hrs by two-fold serial dilution method; summary of the method: as §1
[27] = tested on: Staphylococcus epidermidis; test: Antibacterial activity against methicillin-sensitive Staphylococcus epidermidis 14-2 after 18 to 24 hrs by two-fold serial dilution method; summary of the method: as §1
Klebsiella pneumoniae [28] = test: Antibacterial activity against extended-spectrum beta-lactamase producing Klebsiella pneumoniae 14-18 after 18 to 24 hrs by two-fold serial dilution method; summary of the method: as §1
Staphylococcus aureus [29] = test: Antibacterial activity against methicillin-sensitive Staphylococcus aureus 14-4 after 18 to 24 hrs by two-fold serial dilution method; summary of the method: as §1
Staphylococcus aureus [30] = test: Antibacterial activity against methicillin-sensitive Staphylococcus aureus 14-1 after 18 to 24 hrs by two-fold serial dilution method; summary of the method: as §1
Klebsiella pneumoniae [31] = test: Antibacterial activity against extended-spectrum beta-lactamase producing Klebsiella pneumoniae 14-17 after 18 to 24 hrs by two-fold serial dilution method; summary of the method: as §1
Staphylococcus aureus [32] = test: Antibacterial activity against methicillin-resistant Staphylococcus aureus 14-4 after 18 to 24 hrs by two-fold serial dilution method; summary of the method: as §2
Escherichia coli [33] = test: Antibacterial activity against Escherichia coli 14-2 after 18 to 24 hrs by two-fold serial dilution method; summary of the method: as §1
Enterococcus faecium [34] = test: Antibacterial activity against Enterococcus faecium 14-2 after 18 to 24 hrs by two-fold serial dilution method; summary of the method: as §1

Structure (SMILES) | MIC (Enterococcus faecium [1]) [µg/mL] | MIC (Staphylococcus aureus [2]) [µg/mL] | MIC [3] [µg/mL] | MIC (Staphylococcus aureus [4]) [µg/mL] | MIC (Klebsiella pneumoniae [5]) [µg/mL] | MIC (Streptococcus pneumoniae) [µg/mL] | MIC (Enterococcus faecalis [6]) [µg/mL] | MIC (Enterococcus faecium [7]) [µg/mL] | MIC (Klebsiella pneumoniae [8]) [µg/mL] | MIC (Staphylococcus aureus [9]) [µg/mL] | MIC90 [10] [µg/mL] | MIC (Escherichia coli [11]) [µg/mL] | MIC (Pseudomonas aeruginosa [12]) [µg/mL] | MIC (Klebsiella pneumoniae [13]) [µg/mL] | MIC [14] [µg/mL] | MIC [15] [µg/mL] | MIC [16] [µg/mL] | MIC (Escherichia coli [17]) [µg/mL] | MIC (Pseudomonas aeruginosa [18]) [µg/mL] | MIC (Escherichia coli [19]) [µg/mL] | other results
CCO/N=C1/CN(c2c(F)cc3c(=O)c(C(=O)O)cn4c3c2OC[C@@H]4C)CC1(C)CNC1CC1 (stereo not given in full) | 16 (≈ 33.9 µM) | 16 (≈ 33.9 µM) | 8 (≈ 16.9 µM) | < 0.008 | > 128 | 0.25 (≈ 0.529 µM) | 1 (≈ 2.12 µM) | 4 (≈ 8.47 µM) | 32 (≈ 67.7 µM) | 0.03 (≈ 0.0635 µM) | 2.76 (≈ 5.84 µM) | 2 (≈ 4.23 µM) | 64 (≈ 135 µM) | 64 (≈ 135 µM) | 8 (≈ 16.9 µM) | 8 (≈ 16.9 µM) | 4 (≈ 8.47 µM) | > 128 | 64 (≈ 135 µM) | > 128 | MIC (Pseudomonas aeruginosa [20]): 128 µg/mL (≈ 271 µM); MIC (Enterococcus faecalis [21]): 32 µg/mL (≈ 67.7 µM); MIC (Klebsiella pneumoniae [22]): > 128 µg/mL; MIC (Pseudomonas aeruginosa [23]): 64 µg/mL (≈ 135 µM); MIC (Klebsiella pneumoniae [24]): 64 µg/mL (≈ 135 µM); MIC (Pseudomonas aeruginosa [25]): 64 µg/mL (≈ 135 µM); MIC (Escherichia coli [26]): 8 µg/mL (≈ 16.9 µM); MIC [27]: 32 µg/mL (≈ 67.7 µM); MIC (Klebsiella pneumoniae [28]): 32 µg/mL (≈ 67.7 µM); MIC (Staphylococcus aureus [29]): 0.06 µg/mL (≈ 0.127 µM); MIC (Staphylococcus aureus [30]): 4 µg/mL (≈ 8.47 µM); MIC (Klebsiella pneumoniae [31]): 32 µg/mL (≈ 67.7 µM); MIC (Staphylococcus aureus [32]): 64 µg/mL (≈ 135 µM); MIC (Escherichia coli [33]): > 128 µg/mL; MIC (Enterococcus faecium [34]): 16 µg/mL (≈ 33.9 µM)
CC1(CNC2CC2)CN(c2nc3c(cc2F)c(=O)c(C(=O)O)cn3-c2nc(N)c(F)cc2F)C/C1=N/OCc1ccccc1 (stereo not given) | 128 (≈ 211 µM) | 32 (≈ 52.7 µM) | 128 (≈ 211 µM) | 1 (≈ 1.65 µM) | > 128 | 8 (≈ 13.2 µM) | 16 (≈ 26.3 µM) | > 128 | > 128 | 8 (≈ 13.2 µM) | 16 (≈ 26.3 µM) | 64 (≈ 105 µM) | 128 (≈ 211 µM) | > 128 | 128 (≈ 211 µM) | 32 (≈ 52.7 µM) | 64 (≈ 105 µM) | > 128 | 128 (≈ 211 µM) | > 128 | MIC (Pseudomonas aeruginosa [20]): 128 µg/mL (≈ 211 µM); MIC (Enterococcus faecalis [21]): 32 µg/mL (≈ 52.7 µM); MIC (Klebsiella pneumoniae [22]): 128 µg/mL (≈ 211 µM); MIC (Pseudomonas aeruginosa [23]): 128 µg/mL (≈ 211 µM); MIC (Klebsiella pneumoniae [24]): > 128 µg/mL; MIC (Pseudomonas aeruginosa [25]): > 128 µg/mL; MIC (Escherichia coli [26]): > 128 µg/mL; MIC [27]: 64 µg/mL (≈ 105 µM); MIC (Klebsiella pneumoniae [28]): > 128 µg/mL; MIC (Staphylococcus aureus [29]): 4 µg/mL (≈ 6.58 µM); MIC (Staphylococcus aureus [30]): 16 µg/mL (≈ 26.3 µM); MIC (Klebsiella pneumoniae [31]): > 128 µg/mL; MIC (Staphylococcus aureus [32]): 16 µg/mL (≈ 26.3 µM); MIC (Escherichia coli [33]): > 128 µg/mL; MIC (Enterococcus faecium [34]): 32 µg/mL (≈ 52.7 µM)

Reference: ChEMBL document CHEMBL3734675, “Synthesis, antimycobacterial and antibacterial activity of fluoroquinolone derivatives containing an 3-alkoxyimino-4-(cyclopropylanimo)methylpyrrolidine moiety” (2015)
